The source made the active and inactive calls. The calls are words filed in the database; no cut-off is given here.
Key:
[1] = target: Sigma non-opioid intracellular receptor 1 (Homo sapiens, UniProt Q99720); assay: Displacement of [3H]-Pentazocine from sigma 1 receptor (unknown origin) measured after 90 mins by microbeta counting analysis
Mus musculus [2] = assay: In vivo agonist activity at A3AR in C57BL/6J mouse assessed as reduction in core body temperature at 10 mg/kg, ip measured up to 2 hrs by telemetric method; type: functional, organism-based
Outline: (§1)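 Male C57BL/6J wild-type mice, plus A3AR-knockout (ADORA3−/−) mice at 10 mg/kg, given test agent or vehicle i.p. Core body temperature (Tb) was followed over time. N=4 to 12 per group. Groups were compared by two-tailed t-test, paired or unpaired as appropriate.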

[3] = Half life in Wistar rat at 3 mg/kg, po; type: ADME, organism-based; details: in vivo
Adenosine receptor A1 = target: T1, Adenosine receptor A1 (Mus musculus, UniProt Q60612); assay: Displacement of [3H]R-PIA from recombinant mouse A1AR expressed in HEK293 cell membranes measured after 60 mins by liquid scintillation counting method
T1 sequence (Q60612 whole entry): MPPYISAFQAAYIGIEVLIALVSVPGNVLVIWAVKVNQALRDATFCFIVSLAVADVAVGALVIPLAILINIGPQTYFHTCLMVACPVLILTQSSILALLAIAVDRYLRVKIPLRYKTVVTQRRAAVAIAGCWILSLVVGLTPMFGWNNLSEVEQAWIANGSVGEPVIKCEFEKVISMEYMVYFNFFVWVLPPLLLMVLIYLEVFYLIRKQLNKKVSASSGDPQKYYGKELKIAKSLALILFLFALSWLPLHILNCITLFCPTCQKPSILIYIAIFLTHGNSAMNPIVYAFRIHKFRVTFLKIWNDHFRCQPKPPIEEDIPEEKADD

Cytochrome P450 3A4 = Cytochrome P450 3A4 (Homo sapiens, UniProt P08684); assay: Inhibition of CYP3A4 (unknown origin) using midazolam as substrate
Cytochrome P450 2C19 = Cytochrome P450 2C19 (Homo sapiens, UniProt P33261); assay: Inhibition of CYP2C19 (unknown origin)
[4] = target: Sigma intracellular receptor 2 (Homo sapiens, UniProt Q5BJF2); assay: Displacement of [3H]-DTG from sigma 2 receptor (unknown origin) measured after 90 mins by microbeta counting analysis
Mus musculus [5] = assay: Induction of hypothermia in A3AR knock out C57BL/6J mouse at 10 mg/kg, ip measured up to 2 hrs by telemetric method; type: functional, organism-based; outline: as §1
[6] = target: T2, Adenosine receptor A3 (Homo sapiens) (UniProt P0DMS8); assay: Partial agonist activity at recombinant human A3AR expressed in HEK293 cells assessed as inhibition of forskolin-stimulated cAMP accumulation by measuring residual cAMP level measured after 30 mins in presence of A2BAR blocker PSB-603 by Glo-sensor assay relative to control; type: functional, cell-based
T2 sequence (whole entry): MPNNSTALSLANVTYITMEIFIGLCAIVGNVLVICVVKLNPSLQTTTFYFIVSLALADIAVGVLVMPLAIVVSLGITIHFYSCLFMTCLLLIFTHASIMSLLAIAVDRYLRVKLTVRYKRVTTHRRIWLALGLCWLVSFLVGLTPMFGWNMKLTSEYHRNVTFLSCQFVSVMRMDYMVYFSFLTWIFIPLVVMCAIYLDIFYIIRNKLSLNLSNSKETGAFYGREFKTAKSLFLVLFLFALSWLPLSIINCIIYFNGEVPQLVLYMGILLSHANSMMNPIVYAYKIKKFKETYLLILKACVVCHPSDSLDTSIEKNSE

[7] = target: T3, Adenosine receptor A3 (Mus musculus) (UniProt Q61618); assay: Partial agonist activity at recombinant mouse A3AR expressed in HEK293 cell membranes assessed as stimulation of [35S]GTPgammaS binding measured after 2 hrs in presence of A2BAR blocker PSB-603 by liquid scintillation counting analysis relative to adenosine-5'-Nethyluronamide; type: functional
T3 sequence (whole entry): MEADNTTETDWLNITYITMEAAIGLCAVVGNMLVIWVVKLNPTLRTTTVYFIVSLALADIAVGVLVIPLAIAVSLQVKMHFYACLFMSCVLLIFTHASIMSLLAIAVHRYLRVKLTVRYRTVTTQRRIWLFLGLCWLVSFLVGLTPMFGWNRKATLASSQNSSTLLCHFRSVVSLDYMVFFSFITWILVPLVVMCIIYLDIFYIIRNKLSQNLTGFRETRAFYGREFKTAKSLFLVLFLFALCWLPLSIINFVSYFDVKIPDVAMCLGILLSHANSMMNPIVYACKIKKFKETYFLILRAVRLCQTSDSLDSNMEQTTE

Cytochrome P450 1A2 = target: T4, Cytochrome P450 1A2 (Homo sapiens, UniProt P05177); assay: Inhibition of CYP1A2 (unknown origin)
T4 sequence (P05177 whole entry): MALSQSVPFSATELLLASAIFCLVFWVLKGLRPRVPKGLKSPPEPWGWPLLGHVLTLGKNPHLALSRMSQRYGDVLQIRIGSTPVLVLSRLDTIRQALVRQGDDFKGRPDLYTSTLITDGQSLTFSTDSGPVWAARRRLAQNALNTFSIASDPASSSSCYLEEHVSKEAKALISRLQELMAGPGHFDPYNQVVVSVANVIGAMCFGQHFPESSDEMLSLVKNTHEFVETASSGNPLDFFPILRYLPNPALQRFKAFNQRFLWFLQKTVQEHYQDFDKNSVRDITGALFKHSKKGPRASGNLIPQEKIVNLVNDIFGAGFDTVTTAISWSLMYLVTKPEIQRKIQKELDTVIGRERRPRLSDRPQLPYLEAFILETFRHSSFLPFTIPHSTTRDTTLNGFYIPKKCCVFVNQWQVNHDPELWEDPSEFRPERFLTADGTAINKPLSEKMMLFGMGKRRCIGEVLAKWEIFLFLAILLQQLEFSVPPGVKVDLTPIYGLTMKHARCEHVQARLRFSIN

Mus musculus [8] = assay: In vivo antagonist activity at A3AR in C57BL/6J mouse assessed as inhibition of MRS5698-induced hypothermia at 3 to 10 mg/kg, ip pretreated for 15 mins followed by MRS5698 addition and measured up to 2 hrs by telemetric method; type: functional, organism-based
Mus musculus [9] = assay: In vivo agonist activity at A3AR in C57BL/6J mouse assessed as reduction in core body temperature at 3 mg/kg, ip measured up to 2 hrs by telemetric method; type: functional, organism-based; outline: as §1
Translocator protein = Translocator protein (Homo sapiens, UniProt P30536); assay: Inhibition of TSPO (unknown origin)
in vivo [10] = details: Wistar, rat, po, 10 mg/kg
Cytochrome P450 2D6 = Cytochrome P450 2D6 (Homo sapiens, UniProt P10635); assay: Inhibition of CYP2D6 (unknown origin) using dextromethorphan as substrate
Adenosine receptor A2a = Adenosine receptor A2a (Homo sapiens, UniProt P29274); assay: Displacement of [3H]CGS21680 from recombinant human A2AAR expressed in HEK293 cell membranes at 10 uM measured after 60 mins by liquid scintillation counting method relative to control
[11] = target: T5, Adenosine receptor A1 (Homo sapiens) (UniProt P30542); assay: Displacement of [3H]R-PIA from recombinant human A1AR expressed in HEK293 cell membranes at 10 uM measured after 60 mins by liquid scintillation counting method relative to control
T5 sequence (whole entry): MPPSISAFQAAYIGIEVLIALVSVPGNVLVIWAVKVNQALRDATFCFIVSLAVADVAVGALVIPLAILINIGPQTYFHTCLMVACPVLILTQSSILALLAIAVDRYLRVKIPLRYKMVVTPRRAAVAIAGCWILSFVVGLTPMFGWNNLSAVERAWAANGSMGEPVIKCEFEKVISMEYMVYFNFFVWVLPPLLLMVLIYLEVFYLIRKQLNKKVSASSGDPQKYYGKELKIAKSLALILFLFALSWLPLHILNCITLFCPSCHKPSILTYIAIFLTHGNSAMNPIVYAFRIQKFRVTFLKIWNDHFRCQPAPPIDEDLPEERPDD

in vivo [12] = details: Wistar, rat, po, 3 mg/kg
[13] = Half life in Wistar rat at 10 mg/kg, po; type: ADME, organism-based; details: in vivo
[14] = target: T2, Adenosine receptor A3 (Homo sapiens); assay: Partial agonist activity at recombinant human A3AR expressed in HEK293 cells assessed as inhibition of forskolin-stimulated cAMP accumulation at 10 uM measured after 30 mins in presence of A2BAR blocker PSB-603 by Glo-sensor assay relative to Cl-IB-MECA; type: functional, cell-based
Cytochrome P450 2C9 = Cytochrome P450 2C9 (Homo sapiens, UniProt P11712); assay: Inhibition of CYP2C9 (unknown origin) using tolbutamide as substrate
Cytochrome P450 2C9, sequence (P11712 whole entry): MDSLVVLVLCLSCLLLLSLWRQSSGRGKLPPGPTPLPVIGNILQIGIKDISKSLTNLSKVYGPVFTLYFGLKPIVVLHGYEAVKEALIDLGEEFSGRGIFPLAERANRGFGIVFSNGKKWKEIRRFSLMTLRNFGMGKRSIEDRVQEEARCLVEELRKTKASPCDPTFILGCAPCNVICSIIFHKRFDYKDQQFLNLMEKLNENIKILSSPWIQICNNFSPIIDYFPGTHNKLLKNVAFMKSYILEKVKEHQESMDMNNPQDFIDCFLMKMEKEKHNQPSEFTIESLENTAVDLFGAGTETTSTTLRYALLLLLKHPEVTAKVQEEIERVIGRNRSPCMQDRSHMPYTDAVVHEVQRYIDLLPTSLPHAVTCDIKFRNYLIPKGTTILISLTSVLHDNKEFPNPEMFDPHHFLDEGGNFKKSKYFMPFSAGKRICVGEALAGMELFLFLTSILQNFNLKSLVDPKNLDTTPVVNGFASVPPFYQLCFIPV

Translocator protein, sequence (P30536 whole entry): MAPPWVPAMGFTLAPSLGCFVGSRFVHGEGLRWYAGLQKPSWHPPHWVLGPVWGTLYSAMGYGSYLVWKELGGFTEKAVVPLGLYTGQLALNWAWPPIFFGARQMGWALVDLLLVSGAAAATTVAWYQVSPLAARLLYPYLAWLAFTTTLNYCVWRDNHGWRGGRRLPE
Cytochrome P450 2D6, sequence (P10635 whole entry): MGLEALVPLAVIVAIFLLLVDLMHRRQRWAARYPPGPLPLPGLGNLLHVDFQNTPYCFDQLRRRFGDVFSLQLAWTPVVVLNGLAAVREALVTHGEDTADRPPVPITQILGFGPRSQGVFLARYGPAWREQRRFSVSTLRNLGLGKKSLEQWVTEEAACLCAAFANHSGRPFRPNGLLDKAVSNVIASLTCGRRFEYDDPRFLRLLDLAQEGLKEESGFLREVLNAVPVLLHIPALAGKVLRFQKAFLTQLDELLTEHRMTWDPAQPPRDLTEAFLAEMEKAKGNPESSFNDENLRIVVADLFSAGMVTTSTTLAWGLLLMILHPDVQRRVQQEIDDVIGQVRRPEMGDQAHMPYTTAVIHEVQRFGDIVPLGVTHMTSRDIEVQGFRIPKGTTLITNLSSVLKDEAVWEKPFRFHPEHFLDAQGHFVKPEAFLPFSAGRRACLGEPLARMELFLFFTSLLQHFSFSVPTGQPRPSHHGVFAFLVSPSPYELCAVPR
Sigma non-opioid intracellular receptor 1, sequence (Q99720 whole entry): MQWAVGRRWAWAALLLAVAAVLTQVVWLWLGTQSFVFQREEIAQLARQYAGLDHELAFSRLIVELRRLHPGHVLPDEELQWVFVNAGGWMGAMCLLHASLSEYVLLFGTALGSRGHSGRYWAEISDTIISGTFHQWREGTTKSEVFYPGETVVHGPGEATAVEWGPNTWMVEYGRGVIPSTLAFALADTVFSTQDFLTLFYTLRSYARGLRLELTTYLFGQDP
Cytochrome P450 2C19, sequence (P33261 whole entry): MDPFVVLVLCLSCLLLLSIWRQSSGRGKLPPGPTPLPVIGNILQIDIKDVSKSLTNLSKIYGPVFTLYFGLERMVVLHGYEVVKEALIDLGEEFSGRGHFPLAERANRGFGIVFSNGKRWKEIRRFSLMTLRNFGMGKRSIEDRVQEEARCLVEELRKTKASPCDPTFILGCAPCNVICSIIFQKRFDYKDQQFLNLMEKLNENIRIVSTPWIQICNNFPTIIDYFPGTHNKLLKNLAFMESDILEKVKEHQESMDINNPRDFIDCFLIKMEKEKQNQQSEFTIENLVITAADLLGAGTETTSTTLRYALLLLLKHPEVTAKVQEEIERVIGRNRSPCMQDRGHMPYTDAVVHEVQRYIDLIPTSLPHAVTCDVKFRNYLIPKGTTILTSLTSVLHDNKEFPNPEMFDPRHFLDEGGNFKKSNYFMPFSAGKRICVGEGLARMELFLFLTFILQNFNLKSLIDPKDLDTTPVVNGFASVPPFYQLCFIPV
Adenosine receptor A2a, sequence (P29274 whole entry): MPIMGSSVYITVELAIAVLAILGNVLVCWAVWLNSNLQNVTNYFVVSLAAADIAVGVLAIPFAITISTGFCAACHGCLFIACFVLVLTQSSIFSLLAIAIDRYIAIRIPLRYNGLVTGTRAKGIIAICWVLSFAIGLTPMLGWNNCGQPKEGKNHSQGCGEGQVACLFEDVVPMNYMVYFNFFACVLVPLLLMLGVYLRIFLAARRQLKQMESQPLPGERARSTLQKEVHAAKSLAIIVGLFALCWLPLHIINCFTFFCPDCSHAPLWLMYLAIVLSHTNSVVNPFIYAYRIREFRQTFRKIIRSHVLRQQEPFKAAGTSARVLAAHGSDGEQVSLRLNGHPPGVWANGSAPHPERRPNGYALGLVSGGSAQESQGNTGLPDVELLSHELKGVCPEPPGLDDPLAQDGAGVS
Sigma intracellular receptor 2, sequence (Q5BJF2 whole entry): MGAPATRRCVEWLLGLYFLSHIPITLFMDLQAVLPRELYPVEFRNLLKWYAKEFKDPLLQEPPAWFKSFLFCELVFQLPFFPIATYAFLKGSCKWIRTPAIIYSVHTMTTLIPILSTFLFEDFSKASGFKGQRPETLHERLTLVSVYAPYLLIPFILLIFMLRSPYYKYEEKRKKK
Cytochrome P450 3A4, sequence (P08684 whole entry): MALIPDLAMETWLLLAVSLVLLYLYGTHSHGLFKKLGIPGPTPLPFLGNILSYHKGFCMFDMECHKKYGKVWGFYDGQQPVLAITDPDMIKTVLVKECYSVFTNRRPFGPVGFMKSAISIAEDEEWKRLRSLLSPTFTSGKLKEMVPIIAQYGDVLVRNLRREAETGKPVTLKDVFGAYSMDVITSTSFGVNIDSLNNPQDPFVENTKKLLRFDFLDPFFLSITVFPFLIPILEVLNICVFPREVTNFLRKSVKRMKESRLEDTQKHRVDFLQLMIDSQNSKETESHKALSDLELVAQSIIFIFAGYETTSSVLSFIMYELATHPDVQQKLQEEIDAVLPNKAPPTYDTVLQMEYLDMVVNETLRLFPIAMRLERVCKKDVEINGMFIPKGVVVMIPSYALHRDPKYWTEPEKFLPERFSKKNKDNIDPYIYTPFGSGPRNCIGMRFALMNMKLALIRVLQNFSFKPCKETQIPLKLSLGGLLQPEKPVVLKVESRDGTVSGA

What does the source list for `COc1cc(CCNc2nc(C#Cc3ccccc3)nc3c2ncn3[C@H]2[C@H](O)[C@H](O)[C@@H]3C[C@@H]32)ccc1O`?
Ki [1]: 3570 nM; Activity (Mus musculus [2]): Active; half-life [3]: 27.4 min; Ki (Adenosine receptor A1): 590 nM; IC50 (Cytochrome P450 3A4): 2230 nM; IC50 (Cytochrome P450 2C19): > 30000 nM; Ki [4]: 1980 nM; Activity (Mus musculus [5]): inactive; Emax [6]: 75.5%; Emax [7]: 16%; IC50 (Cytochrome P450 1A2): 2890 nM; inhibition (Mus musculus [8]): inactive; Activity (Mus musculus [9]): Active; Ki (Translocator protein): 2220 nM; bioavailability (in vivo [10]): 3.5%; IC50 (Cytochrome P450 2D6): > 30000 nM; inhibition (Adenosine receptor A2a): 39%; inhibition [11]: 33%; bioavailability (in vivo [12]): 1.5%; half-life [13]: 29.4 min; Emax [14]: 31%; IC50 (Cytochrome P450 2C9): 14400 nM
